Cneo AK release: Cryptococcus neoformans lysis via adenylate kinase release; C. neoformans lysis, adenylate kinase release luminescence, 4 h; normalised: neutral wells 0, clomiphene wells 100; lysis activity, % at 15 µM; actives 0.2% (n = 360,000); AID 651654;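 active means mean lysis activity across replicates of at least 80%, whatever share of replicates individually reach that level; inactive means mean lysis activity below 80%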
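Assay system: C. neoformans cells. Amount: yeast cell density of 5 × 10^6 cells/mL. Technique: AK luminescence. Buffer or medium: YPD. Times: static 4 h at 37 °C with compound, 1 h detection. Dosing: single-point compound dose. Read-out: lysis from increased AK signal.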
DENV2 CPE: protects cells from dengue virus 2 cytopathic effect. DENV2-infected cells, cytopathic effect rescue, plate reader. CPE inhibition, % at 9.99 µM. actives 1.7% (n = 350,000). AID 651640; in the data active means CPE inhibition above about 20%, passing the limit was not always enough; inconclusive means no clear call, values can overlap the other calls; tested in BHK-21 cells;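 further: 0% = median of neutral control wells and 100% = median of positive control wells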
miR122 inh: blocks miR-122 activity in Huh7 sensor cells. Huh7 miR-122 Renilla luciferase sensor, 48 h; neutral wells = 0, positive control = 100. activation (reporter increase), % at 12.5 µM. actives 0.3% (n = 340,000). AID 602342;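 active means mean replicate activation score at least 90 and every replicate individually at or above 90; inconclusive means only one of the two criteria met; inactive means neither criterion met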;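 further: higher luciferase means less miR-122 activity so hits act as miR-122 inhibitors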
rRNA inh HTS: inhibits bacterial ribosomal RNA function over humanized ribosomes | E. coli WT GFP vs humanized-ribosome RFP mutants, fluorescence, 24 h; stronger effect = lower value; DMSO median 0, no signal -100 | GFP signal change (wild-type ribosome), % (no concentration beside the values) | actives 1.6% (n = 350,000) | AID 720706;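 active means significant combined selectivity score with lowered wild-type GFP, culture density cut under 30%, mutant RFP and density less affected; inactive means any of these conditions unmet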
E-sel inducer: E-selectin induction on HUVECs | P16581 | HUVEC E-selectin immunofluorescence imaging; normalized: neutral wells 0, TNF-alpha wells 100 | activation, % at 7.58 µM | actives 0.37% (n = 260,000) | AID 686992;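 active means mean E-selectin-positive cell signal at least 10% of the positive control, reached in at least 60% of replicates, without over 20% cell loss; inconclusive means no rule given, readout overlaps actives, possibly toxicity-flagged; inactive means the rest, including those meeting only one limit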
Target sequence (P16581 whole entry, looked up): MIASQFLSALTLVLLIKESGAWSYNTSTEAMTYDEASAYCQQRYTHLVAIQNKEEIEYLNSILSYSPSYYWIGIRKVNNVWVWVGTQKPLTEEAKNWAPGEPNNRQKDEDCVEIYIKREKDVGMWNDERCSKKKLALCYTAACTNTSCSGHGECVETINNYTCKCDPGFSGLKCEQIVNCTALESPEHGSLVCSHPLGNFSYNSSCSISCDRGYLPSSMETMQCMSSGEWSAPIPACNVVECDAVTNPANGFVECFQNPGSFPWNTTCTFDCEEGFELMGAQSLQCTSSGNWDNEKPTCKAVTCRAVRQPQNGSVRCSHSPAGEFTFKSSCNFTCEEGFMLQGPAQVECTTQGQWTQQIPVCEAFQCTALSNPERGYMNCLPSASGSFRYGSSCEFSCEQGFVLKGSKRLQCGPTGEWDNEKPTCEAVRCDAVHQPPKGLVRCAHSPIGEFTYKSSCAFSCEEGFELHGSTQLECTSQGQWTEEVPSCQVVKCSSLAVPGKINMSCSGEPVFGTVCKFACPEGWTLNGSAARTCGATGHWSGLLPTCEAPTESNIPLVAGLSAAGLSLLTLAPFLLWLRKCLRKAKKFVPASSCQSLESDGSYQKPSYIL
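material = human umbilical vein endothelial cells (HUVEC), E-selectin induction | quantity = 3,000 cells/well | medium = EGM-2 growth medium on 0.1% gelatin-coated wells | technique = immunofluorescence imaging | read-out basis = % PE-positive cells | control set = TNF-alpha positive control, DMSO neutral control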
An asterisk follows results filed as active; ? = inconclusive; / = no result given; [ ] = another dose, or the depositor's remark. The list is not random: actives were taken first. Their share in the collection is about 3.1%.

SMILES | Cneo AK release | DENV2 CPE | miR122 inh | rRNA inh HTS | E-sel inducer
O=C(OCC(=O)N1CCc2ccccc2C1)c1ccc(Cl)c([N+](=O)[O-])c1 | 0 | 0 | -12 | -7 | 0
C[C@H](NC(=O)C[C@H]1C[C@H]2c3cc(NC(=O)Cc4ccncc4)ccc3O[C@H]2[C@@H](CO)O1)c1ccccc1 | -3 | -7 | 6[16.7 µM] | 0 | 0
O=C(c1ccccc1)N1CC(=O)N2[C@H](C1)[C@H](c1ccc(C#Cc3ccccc3)cc1)[C@@H]2CO | / | -4 | / | -10 | 0
COCCNC(=O)C1CC2Cn3c(nc4cc(C)c(C)cc43)C2N1C (centres undefined) | 4 | 29* | / | 1 | 0
COCC(=O)Nc1ccc2c(c1)C(=O)N(C)C[C@H](OC)[C@H](C)CN(C(=O)c1ccccn1)[C@@H](C)CO2 | -4 | 65* | / | 5 | 0
Cc1ccc(S(=O)(=O)Nc2ccc3c(c2)C(=O)N([C@H](C)CO)C[C@@H](C)[C@H](CN(C)C(=O)C2CCCCC2)OCCCC[C@@H](C)O3)cc1 | 1 | -9 | -11[16.7 µM] | -2 | 0
O=C(Nc1ccc(F)cc1F)Nc1sccc1-c1nc2ccccc2s1 | / | 4 | -4 | -22* | 0
CO[C@@H]1CN(C)C(=O)c2cc(NS(C)(=O)=O)ccc2OC[C@H](C)N(Cc2cccnc2)C[C@H]1C | / | / | 13[16.7 µM] | 1 | 0
Cc1ccc(S(=O)(=O)N2[C@@H](c3ccccc3F)C(C(=O)O)=CC[C@H]2c2cccs2)cc1 | 1 | / | / | -16* | 0
COc1ccccc1N(C(=O)c1snc(C(N)=O)c1N)C(C(=O)NCc1ccccc1)c1ccc(O)cc1 (centres undefined) | 12 | 3 | 6 | -11 | 0
O=C(OCc1ccccc1)c1ccc(NCc2cc(O)ccc2O)cc1 | / | -4 | -15 | -36* | -1
C[C@@H]1CN([C@@H](C)CO)C(=O)Cc2cc(NC(=O)Cc3ccccc3)ccc2O[C@@H]1CN(C)Cc1ccccc1 | 1 | -6 | 5[16.7 µM] | 1 | 0
COc1ccc(S(=O)(=O)Nc2ccc3c(c2)CC(=O)N([C@H](C)CO)C[C@H](C)[C@H](CN(C)C(=O)NC(C)C)O3)cc1 | -3 | 64* | 10[16.7 µM] | 3 | -2
O=C(Nc1cccc(S(=O)(=O)N2CCCCC2)c1)C1CC(=O)N(Cc2ccccc2)C1 (centres undefined) | 0 | -7 | 11 | -24* | /
O=C(O)C/C(=C\c1cccc(NC(=O)c2ccccc2Cl)c1)c1nc2ccccc2s1 | 112* | 2 | -1 | -35* | /
C[C@H](CO)N1C[C@H](C)[C@@H](CN(C)S(C)(=O)=O)Oc2c(NC(=O)CCC(F)(F)F)cccc2C1=O | / | / | / | 1 | /
CCNC(=S)N1C2CCC1CC(NC(=O)Nc1ccc(C(=O)OCC)cc1)C2 (centres undefined) | 0 | -6 | -3 | -21* | 2
CN(c1cccc(NC(=O)c2ccc(N(C)S(=O)(=O)c3ccccc3)cc2)c1)S(C)(=O)=O | / | -3 | / | -17* | -1
Cc1ccc(S(=O)(=O)Nc2ccc3c(c2)C(=O)N([C@H](C)CO)C[C@@H](C)[C@@H](CN(C)C(=O)NC(C)C)OCCCC[C@H](C)O3)cc1 | 62 | 11 | 24[16.7 µM] | -1 | 0
Cc1ccc(C(=O)Nc2ncc([N+](=O)[O-])s2)cc1 | -10 | -1 | -6 | -52* | 0
O=C(COc1ccc2c3c(c(=O)oc2c1)CCC3)NC1CCN(Cc2ccccc2)CC1 | -2 | -5 | -4 | -29* | /
CCC(=O)N1CC2(CCN(Cc3ccc(Cl)cc3)CC2)c2c([nH]c3cc(OC)ccc23)[C@H]1CO | / | -33 | / | -1 | 0
COc1ccc([C@H]2C[C@@H](O)[C@H](n3cc(COC(=O)c4ccccc4)nn3)CN2Cc2cccs2)cc1 | 0 | 56* | 4 | -2 | 0
C[C@H]1CN([C@@H](C)CO)C(=O)c2cc(NC(=O)CCN3CCOCC3)ccc2O[C@@H]1CN(C)C(=O)Nc1ccc2c(c1)OCO2 | 1 | -2 | 2[16.7 µM] | 2 | -3
CCNC(=S)N/N=C/c1ccc(F)cc1 | / | -6 | / | -1 | ?
SMILES | Cneo AK release | DENV2 CPE | miR122 inh | rRNA inh HTS | E-sel inducer
COc1ccc(NC(=O)Nc2ccc3c(c2)CC(=O)N([C@@H](C)CO)C[C@@H](C)[C@H](CN(C)S(C)(=O)=O)O3)cc1 | / | 30* | / | 0 | /
CCC(=O)Nc1ccc2c(c1)C(=O)N(C)C[C@@H](OC)[C@@H](C)CN(Cc1ccccn1)[C@@H](C)CO2 | 60 | / | 12[16.7 µM] | 0 | 0
CC(C)OC(=O)c1ccc(NCc2cc(O)ccc2O)cc1 | / | 51* | 6 | -28 | 0
N#C[C@H]1[C@@H](c2ccccc2)[C@@H](CO)N1S(=O)(=O)Cc1ccccc1 | -2 | 65* | / | 5 | 0
C=CCOc1ccc(CNc2ccc3[nH]c(=O)[nH]c3c2)cc1OCC | / | -2 | / | 4 | 2
O=C(/C=C/Nc1cccc([N+](=O)[O-])c1)c1cccs1 | -5 | / | ? | / | /
O=C(COc1ccc(Cl)cc1)NCCCNC(=O)c1cnccn1 | 1 | 3 | / | 4 | 34*
CCCNC(=O)Nc1ccc2c(c1)C(=O)N(C)C[C@H](OC)[C@H](C)CN(C(C)=O)[C@@H](C)CO2 | 53 | -5 | 24[16.7 µM] | 1 | 0
Cc1nc(C(F)(F)F)ccc1C(=O)N1CCC1(C)C(=O)NS(=O)(=O)c1ccc(Cl)cc1 (centres undefined) | 2 | 8 | -5 | 22 | 0
O=C(C1=C[C@@H](c2ccc3c(c2)OCO3)C[C@@H](OCc2ccc(CO)cc2)O1)N1CCCCCCC1 | 0 | -8 | / | / | /
CC(C)NC(=O)Nc1ccc2c(c1)C(=O)N([C@@H](C)CO)C[C@H](C)[C@@H](CN(C)CC1CCCCC1)OCCCC[C@H](C)O2 | -3 | 5 | 13[16.7 µM] | 2 | 0
C[C@@H]1CCCCO[C@H](CN(C)S(C)(=O)=O)[C@H](C)CN([C@@H](C)CO)C(=O)c2cc(NC(=O)Nc3ccc(C(F)(F)F)cc3)ccc2O1 | / | / | / | 0 | /
COc1ccc2c3c([nH]c2c1)[C@@H](CO)N(Cc1nccs1)CC31CN(Cc2ccncc2)C1 | / | 54* | / | 2 | 0
C#Cc1ccc([C@@H]2C=C(C(=O)Nc3ccccc3)O[C@H](OCc3ccc(CO)cc3)C2)cc1 | 1 | 8 | / | / | /
Cc1cc2ccccc2cc1C(=O)c1ccccc1 | 2 | 3 | -1 | -2 | 0
O=C(CC1CC1)N1CC(=O)N2[C@@H](CO)[C@H](c3ccc(C#Cc4ccccc4)cc3)[C@@H]2C1 | / | 17 | / | -35 | 0

High-throughput results: PubChem BioAssay, Broad Institute
